Test results published in ChEMBL document CHEMBL4007396, “New diphenylmethane derivatives as peroxisome proliferator-activated receptor alpha/gamma dual agonists endowed with anti-proliferative effects and mitochondrial activity” (Eur J Med Chem, 2017).
Values belong to the compound of their own block, whether it stands above or below them. The source made the active and inactive calls. The calls are words filed in the database; no cut-off is given here.

How the values were obtained:
[1] = biological target: T1, Bile acid receptor (Homo sapiens) (UniProt Q96RI1); assay: Agonist activity at GAL4-fused human FXR LBD expressed in human HepG2 cells up to 2 uM after 20 hrs by luciferase reporter gene assay; assay type: cell-based
T1 sequence (whole entry): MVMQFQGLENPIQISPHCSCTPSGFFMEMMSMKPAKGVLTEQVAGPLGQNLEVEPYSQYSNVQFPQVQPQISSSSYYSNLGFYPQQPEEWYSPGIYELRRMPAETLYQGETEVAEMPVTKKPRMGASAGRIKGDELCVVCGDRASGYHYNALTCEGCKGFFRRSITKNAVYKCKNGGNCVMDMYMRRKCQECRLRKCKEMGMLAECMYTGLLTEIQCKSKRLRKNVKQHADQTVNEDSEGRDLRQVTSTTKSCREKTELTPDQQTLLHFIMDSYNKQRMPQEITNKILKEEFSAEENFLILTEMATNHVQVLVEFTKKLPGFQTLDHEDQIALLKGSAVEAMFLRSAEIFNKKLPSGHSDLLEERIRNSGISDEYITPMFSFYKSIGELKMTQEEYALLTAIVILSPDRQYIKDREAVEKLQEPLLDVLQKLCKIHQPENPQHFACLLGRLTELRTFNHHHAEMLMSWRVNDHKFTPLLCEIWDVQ
In short: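 HepG2 in MEM/10% FBS, calcium-phosphate co-transfection 24 h after seeding with GAL4-FXR-LBD (30 ng), pGAL5TKpGL3 luciferase reporter (100 ng) and pCMVβgal (250 ng); 4 h later, 20 h ligand exposure in triplicate. Luciferase normalized to β-galactosidase (ONPG); efficacy as % of maximal fold induction of chenodeoxycholic acid reference; tested up to 2 μM.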

[2] = test system: HepG2; assay: Cytotoxicity against human HepG2 cells at >2 uM; assay type: cell-based
[3] = biological target: T2, Peroxisome proliferator-activated receptor delta (Homo sapiens, UniProt Q03181); assay: Transactivation of GAL4-fused human PPARdelta LBD expressed in human HepG2 cells after 20 hrs by luciferase reporter gene assay; assay type: cell-based
T2 sequence (Q03181 whole entry): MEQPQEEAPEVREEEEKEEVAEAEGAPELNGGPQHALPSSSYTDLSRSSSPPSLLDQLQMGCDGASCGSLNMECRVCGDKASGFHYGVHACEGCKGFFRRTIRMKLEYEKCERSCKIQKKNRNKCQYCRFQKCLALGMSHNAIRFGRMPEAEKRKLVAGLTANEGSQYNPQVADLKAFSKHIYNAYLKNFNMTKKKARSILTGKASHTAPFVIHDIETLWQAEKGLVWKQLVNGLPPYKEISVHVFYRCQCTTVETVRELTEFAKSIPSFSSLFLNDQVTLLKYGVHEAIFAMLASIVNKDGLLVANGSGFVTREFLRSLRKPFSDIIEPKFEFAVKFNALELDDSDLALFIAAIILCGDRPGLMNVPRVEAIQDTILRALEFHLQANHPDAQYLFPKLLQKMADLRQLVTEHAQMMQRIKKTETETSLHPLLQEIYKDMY
In short: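 HepG2 cells seeded 10⁵/well, transfected after 24 h by calcium phosphate with GAL4-PPARδ-LBD (30 ng), pGAL5TKpGL3 luciferase reporter (100 ng) and pCMVβgal (250 ng); 4 h later treated 20 h in triplicate with ligands up to 2 μM. Luciferase in cell extracts normalised to β-galactosidase (ONPG); efficacy as % of maximal fold induction of reference agonist L-165,041; experiments repeated at least twice.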

[4] = biological target: T3, Peroxisome proliferator-activated receptor alpha (Homo sapiens, UniProt Q07869); assay: Binding affinity to PPARalpha (unknown origin) assessed as thermodynamic dissociation constant by SPR assay
T3 sequence (Q07869 whole entry): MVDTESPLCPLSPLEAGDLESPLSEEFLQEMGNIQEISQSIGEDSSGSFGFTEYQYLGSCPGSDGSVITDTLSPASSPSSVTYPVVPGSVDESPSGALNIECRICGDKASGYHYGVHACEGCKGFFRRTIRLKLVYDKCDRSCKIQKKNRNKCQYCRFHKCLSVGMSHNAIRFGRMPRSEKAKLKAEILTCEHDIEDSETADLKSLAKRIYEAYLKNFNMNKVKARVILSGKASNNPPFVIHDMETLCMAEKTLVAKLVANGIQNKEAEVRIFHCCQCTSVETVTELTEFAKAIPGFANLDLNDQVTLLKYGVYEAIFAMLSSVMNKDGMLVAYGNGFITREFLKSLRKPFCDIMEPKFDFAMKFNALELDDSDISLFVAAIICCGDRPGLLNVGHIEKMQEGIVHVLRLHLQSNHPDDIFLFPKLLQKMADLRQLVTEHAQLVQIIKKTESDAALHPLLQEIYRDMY

[5] = biological target: T4, Peroxisome proliferator-activated receptor gamma (Homo sapiens, UniProt P37231); assay: Binding affinity to PPARgamma (unknown origin) assessed as thermodynamic dissociation constant by SPR assay
T4 sequence (P37231 whole entry): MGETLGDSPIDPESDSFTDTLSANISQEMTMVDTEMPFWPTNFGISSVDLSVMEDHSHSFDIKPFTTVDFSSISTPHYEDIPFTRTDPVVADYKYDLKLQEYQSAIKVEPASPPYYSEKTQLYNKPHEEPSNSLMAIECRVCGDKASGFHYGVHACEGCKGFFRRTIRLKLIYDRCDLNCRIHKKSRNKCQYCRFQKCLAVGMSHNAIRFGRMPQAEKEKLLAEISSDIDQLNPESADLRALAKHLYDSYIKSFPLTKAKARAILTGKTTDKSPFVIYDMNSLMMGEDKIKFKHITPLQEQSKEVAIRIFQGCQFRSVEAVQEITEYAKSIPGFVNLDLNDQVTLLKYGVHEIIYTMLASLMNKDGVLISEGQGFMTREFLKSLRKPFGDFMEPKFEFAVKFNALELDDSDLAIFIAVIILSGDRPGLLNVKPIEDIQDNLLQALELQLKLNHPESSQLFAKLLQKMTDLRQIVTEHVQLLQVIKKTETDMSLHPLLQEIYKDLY

[6] = biological target: T2, Peroxisome proliferator-activated receptor delta; assay: Binding affinity to PPARdelta (unknown origin) assessed as thermodynamic dissociation constant by SPR assay; conditions: read-out: Kd
[7] = biological target: T3, Peroxisome proliferator-activated receptor alpha; assay: Binding affinity to PPARalpha (unknown origin) assessed as kinetic dissociation constant by SPR assay
[8] = biological target: T4, Peroxisome proliferator-activated receptor gamma; assay: Binding affinity to PPARgamma (unknown origin) assessed as kinetic dissociation constant by SPR assay
[9] = biological target: T2, Peroxisome proliferator-activated receptor delta; assay: Binding affinity to PPARdelta (unknown origin) assessed as kinetic dissociation constant by SPR assay
[10] = biological target: T3, Peroxisome proliferator-activated receptor alpha; assay: Transactivation of GAL4-fused human PPARalpa LBD expressed in human HepG2 cells after 20 hrs by luciferase reporter gene assay; assay type: cell-based
[11] = biological target: T4, Peroxisome proliferator-activated receptor gamma; assay: Transactivation of GAL4-fused human PPARgamma LBD expressed in human HepG2 cells after 20 hrs by luciferase reporter gene assay; assay type: cell-based
[12] = biological target: T5, Peroxisome proliferator-activated receptor alpha (Homo sapiens) (UniProt Q07869); assay: Agonist activity at PPARalpha in human HepG2 cells assessed as increase in CPT1 mRNA level at 1 uM after 24 hrs by RT-PCR method; assay type: cell-based
T5 sequence (whole entry): T3 sequence (Q07869 whole entry)
In short: (§1)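 Serum-free HepG2 exposed 24 h to 1 μM test agent (Wy-14,643 reference at 50 μM). RNA extracted from 1x10⁶ cells; TaqMan real-time RT-PCR for CAC, CPT1 or PPARα, normalized to β-actin. Mean ± SD of three independent duplicate experiments; one-way ANOVA with Bonferroni test.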

[13] = biological target: T5, Peroxisome proliferator-activated receptor alpha (Homo sapiens); assay: Agonist activity at PPARalpha assessed as induction of positive regulatory loop based receptor transcriptional activation by measuring upregulation of PPARalpha mRNA level in human HepG2 cells at 1 uM after 24 hrs by RT-PCR method; assay type: cell-based; in short: as §1
[14] = test system: HT-29; assay: Growth inhibition of human HT-29 cells assessed as cell vitality up to 10 uM up to 72 hrs by hemocytometry relative to control; assay type: functional; parameters: scale not given: the % may be the effect or the level left
In short: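 Exponentially growing HT-29 colon adenocarcinoma cells (D-MEM, 10% FBS, 37 °C, 5% CO2) exposed to vehicle (DMSO, final <0.1%) or 1, 5 and 10 μM compound in 10% FBS medium for 24, 48 and 72 hs; cells washed, trypsinized and counted by Bürker hemocytometer, three counts per well. Viability relative to vehicle; mean ± SD of three independent experiments in duplicate.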

[15] = biological target: T6, Peroxisome proliferator-activated receptor gamma (Homo sapiens) (UniProt P37231); assay: Agonist activity at PPARgamma in human HT-29 cells assessed as upregulation of p21waf1/cip1 protein expression at 10 uM after 48 hrs by Western blot method; assay type: cell-based
T6 sequence (whole entry): T4 sequence (P37231 whole entry)
In short: (§2)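 HT-29 or HEK293T cells in DMEM/10% FBS treated 48 h with 10 μM compound (DMSO vehicle, final below 0.1%). RIPA lysates (with protease inhibitors), 80 μg protein per lane immunoblotted for p21waf1/cip1 with β-actin loading control; densitometric p21/β-actin ratio, mean ± SD of at least three independent experiments.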

[16] = test system: HEK-293T; assay: Effect on p21waf1/cip1 protein expression in HEK293T cells at 10 uM after 48 hrs by Western blot method; assay type: cell-based; conditions: human; in short: as §2
[17] = biological target: T6, Peroxisome proliferator-activated receptor gamma (Homo sapiens); assay: Agonist activity at PPARgamma in human HT-29 cells harboring APC mutant assessed as inhibition of Wnt/beta-catenin signaling pathway by measuring decrease in c-Myc level at 10 uM treated for 24 hrs by Western blot method; assay type: cell-based
In short: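 RIPA lysates, 80 μg protein immunoblotted for c-Myc with β-actin loading control; c-Myc/β-actin densitometry, mean ± SD of at least three independent experiments.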

[18] = biological target: T5, Peroxisome proliferator-activated receptor alpha (Homo sapiens); assay: Agonist activity at PPARalpha in human HepG2 cells assessed as increase in CAC mRNA level at 1 uM after 24 hrs by RT-PCR method; assay type: cell-based; in short: as §1
[19] = biological target: T5, Peroxisome proliferator-activated receptor alpha (Homo sapiens); assay: Agonist activity at PPARalpha in human HepG2 cells assessed as increase in CAC protein expression level at 1 uM after 48 hrs by Western blot method; assay type: cell-based
In short: (§3)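 HepG2 serum-depleted 24 h, then treated 48 h with 1 μM compound (Wy-14,643 at 50 μM as reference). Nitrocellulose immunoblots probed for CAC, CPT1 or PPARα with β-actin loading control, chemiluminescent detection; band densitometry expressed as fold change versus untreated cells; three independent experiments.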

[20] = biological target: T5, Peroxisome proliferator-activated receptor alpha (Homo sapiens); assay: Agonist activity at PPARalpha in human HepG2 cells assessed as increase in CPT1 protein expression level at 1 uM after 48 hrs by Western blot method; assay type: cell-based; in short: as §3
[21] = biological target: T5, Peroxisome proliferator-activated receptor alpha (Homo sapiens); assay: Agonist activity at PPARalpha assessed as induction of positive regulatory loop based receptor transcriptional activation by measuring upregulation of PPARalpha protein expression level in human HepG2 cells at 1 uM after 48 hrs by Western blot method; assay type: cell-based; in short: as §3
[22] = biological target: T5, Peroxisome proliferator-activated receptor alpha (Homo sapiens); assay: Agonist activity at PPARalpha in human HepG2 cells assessed as increase in mitochondrial mass at 1 uM by CellLight Mitochondria-GFP staining based fluorescent microscopic method relative to control; assay type: cell-based
In short: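 Serum-free HepG2 at 60% confluence transduced with Mitochondria-GFP BacMam 2.0 (50 particles/cell) and given 1 μM compound or 50 μM Wy-14,643 for 24 h. Imaged at 20x with GFP filters (ex 485/em 535 nm); separately, SDS/Tris pH 7.5 lysates read at ex 475, em 500-550 nm. Mean ± SD of three experiments, ANOVA/Bonferroni.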

Activity [1]: inactive
SMILES: CCC(CC)(c1ccc(OCc2nc(-c3ccccc3)oc2C)cc1)c1ccc(OC(C)C(=O)O)cc1 (configuration not stated)
Activity [2]: Toxic

Activity [1]: inactive
SMILES: CCC(CC)(c1ccc(OCc2coc(-c3c(Cl)cccc3Cl)n2)cc1)c1ccc(OC(C)C(=O)O)cc1 (configuration not stated)
Activity [2]: Toxic

Activity [1]: inactive
SMILES: CCC(CC)(c1ccc(OCc2coc(-c3ccccc3)n2)cc1)c1ccc(OC(C)C(=O)O)cc1 (configuration not stated)
Activity [2]: Toxic

Activity [1]: inactive
SMILES: CCC(CC)(c1ccc(OCc2nc(-c3c(Cl)cccc3Cl)oc2C)cc1)c1ccc(OC(C)C(=O)O)cc1 (configuration not stated)
Activity [2]: Toxic

Continued, compound first:

SMILES: CCCc1c(OCCCOc2ccc(OCC(=O)O)cc2)ccc(C(C)=O)c1O
EC50 [3]: 20 nM
Kd [4]: Not Active
Kd [5]: Not Active
Kd [6]: 76.4 nM
Kd [7]: Not Active
Kd [8]: Not Active
Kd [9]: 0.43 s⁻¹

SMILES: CC(Oc1ccc(Cc2ccc(OCc3coc(-c4ccccc4)n3)cc2)cc1)C(=O)O (configuration not stated)
Activity [1]: inactive
Activity [2]: Toxic
EC50 [10]: 39 nM
EC50 [11]: 290 nM

SMILES: Cc1oc(-c2ccccc2)nc1COc1ccc(Cc2ccc(OC(C)C(=O)O)cc2)cc1 (configuration not stated)
Activity [1]: inactive
Activity [2]: Toxic
EC50 [10]: 100 nM
EC50 [11]: 290 nM
Activity [12]: Active
Activity [13]: Active
Activity [14]: 70%
Activity [15]: Active
Activity [16]: Non-Toxic
Activity [17]: Active
Activity [18]: Active
Activity [19]: Active
Activity [20]: Active
Activity [21]: Active
Activity [22]: 30%

SMILES: CN(CCOc1ccc(CC2SC(=O)NC2=O)cc1)c1ccccn1 (configuration not stated) [ROSIGLITAZONE]
Kd [4]: Not Active
Activity [14]: 65%
Kd [7]: Not Active
